In ChEMBL document CHEMBL1799953, “Backbone cyclic peptide inhibitors of protein kinase B (PKB/Akt)” (J Med Chem, 2011):
The source made the active and inactive calls. No cut-off for these calls is given here. *1 amine or outer side, *2 acyl side, *3 side chain or, on linkers, in order; H or OH if unused. Where a SMILES comes first, the peptide text is derived from it. Bridges are numbered along the chain shown (N, C = ends). [ ]: non-standard residue; d: D form. N(6-aminohexyl)Gly = O=C(CN(CCCCCCN[*:3])[*:1])[*:2]; NGly(3-aminopropyl) = O=C(CN(CCCN[*:3])[*:1])[*:2]; N(2-Aminoethyl)Gly = O=C(CN(CCN[*:3])[*:1])[*:2]; Heptanedioyl = O=C(CCCCCC(=O)[*:2])[*:1]; Glutaryl = O=C(CCCC(=O)[*:2])[*:1]; Gly(N-(CH2)6NH2) = NCCCCCCNCC(=O)O; Gly(N-2-aminoethyl) = NCCNCC(=O)O; Cha = N[C@@H](CC1CCCCC1)C(=O)O; Gly(N(CH2)3NH2) = NCCCNCC(=O)O; Suc = O=C(CCC(=O)[*:2])[*:1]; hLeu = CC(C)CC[C@H](N)C(=O)O; Nle = CCCC[C@H](N)C(=O)O; Nva = CCC[C@H](N)C(=O)O; Dap = NC[C@H](N)C(=O)O; CO = O=C([*:1])[*:2]; Nlys = NCCCCNCC(=O)O

Biological target: RAC-alpha serine/threonine-protein kinase (Homo sapiens, UniProt P31749)
Sequence (P31749 whole entry): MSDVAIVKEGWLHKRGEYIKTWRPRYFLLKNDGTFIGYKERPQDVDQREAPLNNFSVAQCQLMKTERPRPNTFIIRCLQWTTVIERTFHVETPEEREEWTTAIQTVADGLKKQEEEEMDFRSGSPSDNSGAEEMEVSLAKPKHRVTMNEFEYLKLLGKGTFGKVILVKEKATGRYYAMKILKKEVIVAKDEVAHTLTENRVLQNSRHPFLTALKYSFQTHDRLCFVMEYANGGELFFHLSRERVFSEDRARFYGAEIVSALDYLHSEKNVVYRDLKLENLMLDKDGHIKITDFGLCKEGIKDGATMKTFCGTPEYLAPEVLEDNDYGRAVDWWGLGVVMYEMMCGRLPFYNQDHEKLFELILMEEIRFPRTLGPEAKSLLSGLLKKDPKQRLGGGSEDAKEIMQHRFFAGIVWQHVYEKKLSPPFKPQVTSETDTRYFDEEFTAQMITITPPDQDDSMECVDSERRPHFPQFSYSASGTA
Experiment: Inhibition of Akt using RPRTSSF peptide and [gamma32]ATP at 5 uM by cell-free radioactive assay relative to control
Method in brief: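 Cell-free 32P kinase assay: HisΔPHPKBEEEFlag (0.005 units, one-step Ni-NTA partial purification), 50 mM Hepes pH 7.4, 0.1 mM EGTA, 0.1% 2-mercaptoethanol, 10 mM magnesium acetate, 3 μM RPRTSSF substrate, 10 μM [γ32P]ATP (1 μCi/well). Inhibitor at 5 μM. Activity loss expressed as percent of uninhibited reaction.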

Compound	inhibition
CCC[C@@H]1NC(=O)[C@H](CCCNC(=N)N)NC(=O)CN(C(=O)[C@@H](N)CCCNC(=N)N)CCNC(=O)NCCCCN(CC(N)=O)C(=O)[C@H](CCC(C)C)NC(=O)[C@H](CN)NC(=O)[C@H](Cc2ccc(O)cc2)NC1=O (H-R[N(2-Aminoethyl)Gly]R[Nva]Y[Dap][hLeu][Nlys]-NH2; linker 2-8 via CO)	98%
CCC[C@@H]1NC(=O)[C@H](CCCNC(=N)N)NC(=O)CN(C(=O)[C@@H](N)CCCNC(=N)N)CCCNC(=O)NCCCN(CC(N)=O)C(=O)[C@H](CCC(C)C)NC(=O)[C@H](CN)NC(=O)[C@H](Cc2ccc(O)cc2)NC1=O (H-R[NGly(3-aminopropyl)]R[Nva]Y[Dap][hLeu][NGly(3-aminopropyl)]-NH2; linker 2-8 via CO)	98%
CCC[C@@H]1NC(=O)[C@H](CCCNC(=N)N)NC(=O)[C@@H]2CCCN2C(=O)[C@H](CCCNC(=N)N)NC(=O)CCCC(=O)NCCCCN(CC(N)=O)C(=O)[C@H](CCC(C)C)NC(=O)[C@H](CN)NC(=O)[C@H](Cc2ccc(O)cc2)NC1=O (RPR[Nva]Y[Dap][hLeu][Nlys]-NH2; linker N-8 via Glutaryl)	14%
CCC[C@@H]1NC(=O)[C@H](CCCNC(=N)N)NC(=O)[C@@H]2CCCN2C(=O)[C@H](CCCNC(=N)N)NC(=O)CCCCCC(=O)NCCCCN(CC(N)=O)C(=O)[C@H](CCC(C)C)NC(=O)[C@H](CN)NC(=O)[C@H](Cc2ccc(O)cc2)NC1=O (RPR[Nva]Y[Dap][hLeu][Nlys]-NH2; linker N-8 via Heptanedioyl)	16%
CCC[C@@H]1NC(=O)[C@H](CCCNC(=N)N)NC(=O)CN(C(=O)[C@@H](N)CCCNC(=N)N)CCCCCCNC(=O)NCCN(CC(N)=O)C(=O)[C@H](CCC(C)C)NC(=O)[C@H](CN)NC(=O)[C@H](Cc2ccc(O)cc2)NC1=O (H-R[N(6-aminohexyl)Gly]R[Nva]Y[Dap][hLeu][N(2-Aminoethyl)Gly]-NH2; linker 2-8 via CO)	68%
CCC[C@@H]1NC(=O)[C@H](CCCNC(=N)N)NC(=O)[C@@H]2CCCN2C(=O)[C@H](CCCNC(=N)N)NC(=O)CCCCCC(=O)NCCCCCCN(CC(N)=O)C(=O)[C@H](CCC(C)C)NC(=O)[C@H](CN)NC(=O)[C@H](Cc2ccc(O)cc2)NC1=O (RPR[Nva]Y[Dap][hLeu][N(6-aminohexyl)Gly]-NH2; linker N-8 via Heptanedioyl)	30%
CCC[C@@H]1NC(=O)[C@H](CCCNC(=N)N)NC(=O)[C@@H]2CCCN2C(=O)[C@H](CCCNC(=N)N)NC(=O)CCC(=O)NCCCCCCN(CC(N)=O)C(=O)[C@H](CCC(C)C)NC(=O)[C@H](CN)NC(=O)[C@H](Cc2ccc(O)cc2)NC1=O (RPR[Nva]Y[Dap][hLeu][N(6-aminohexyl)Gly]-NH2; linker N-8 via Suc)	25%
CCC[C@@H]1NC(=O)[C@H](CCCNC(=N)N)NC(=O)CN(C(=O)[C@@H](N)CCCNC(=N)N)CCCNC(=O)NCCCCN(CC(N)=O)C(=O)[C@H](CCC(C)C)NC(=O)[C@H](CN)NC(=O)[C@H](Cc2ccc(O)cc2)NC1=O (H-R[NGly(3-aminopropyl)]R[Nva]Y[Dap][hLeu][Nlys]-NH2; linker 2-8 via CO)	92%
CCC[C@@H]1NC(=O)[C@H](CCCNC(=N)N)NC(=O)CN(C(=O)[C@@H](N)CCCNC(=N)N)CCCCNC(=O)NCCCCCCN(CC(N)=O)C(=O)[C@H](CCC(C)C)NC(=O)[C@H](CN)NC(=O)[C@H](Cc2ccc(O)cc2)NC1=O (H-R[Nlys]R[Nva]Y[Dap][hLeu][N(6-aminohexyl)Gly]-NH2; linker 2-8 via CO)	94%
CCC[C@@H]1NC(=O)[C@H](CCCNC(=N)N)NC(=O)CN(C(=O)[C@@H](N)CCCNC(=N)N)CCCNC(=O)NCCN(CC(N)=O)C(=O)[C@H](CCC(C)C)NC(=O)[C@H](CN)NC(=O)[C@H](Cc2ccc(O)cc2)NC1=O (H-R[NGly(3-aminopropyl)]R[Nva]Y[Dap][hLeu][N(2-Aminoethyl)Gly]-NH2; linker 2-8 via CO)	54%
CCC[C@@H]1NC(=O)[C@H](CCCNC(=N)N)NC(=O)CN(C(=O)[C@@H](N)CCCNC(=N)N)CCNC(=O)NCCN(CC(N)=O)C(=O)[C@H](CCC(C)C)NC(=O)[C@H](CN)NC(=O)[C@H](Cc2ccc(O)cc2)NC1=O (H-R[N(2-Aminoethyl)Gly]R[Nva]Y[Dap][hLeu][N(2-Aminoethyl)Gly]-NH2; linker 2-8 via CO)	30%
CCC[C@@H]1NC(=O)[C@H](CCCNC(=N)N)NC(=O)CN(C(=O)[C@@H](N)CCCNC(=N)N)CCCCNC(=O)NCCN(CC(N)=O)C(=O)[C@H](CCC(C)C)NC(=O)[C@H](CN)NC(=O)[C@H](Cc2ccc(O)cc2)NC1=O (H-R[Nlys]R[Nva]Y[Dap][hLeu][N(2-Aminoethyl)Gly]-NH2; linker 2-8 via CO)	84%
CCC[C@@H]1NC(=O)[C@H](CCCNC(=N)N)NC(=O)CN(C(=O)[C@@H](N)CCCNC(=N)N)CCCCNC(=O)NCCCN(CC(N)=O)C(=O)[C@H](CCC(C)C)NC(=O)[C@H](CN)NC(=O)[C@H](Cc2ccc(O)cc2)NC1=O (H-R[Nlys]R[Nva]Y[Dap][hLeu][NGly(3-aminopropyl)]-NH2; linker 2-8 via CO)	54%
CCC[C@@H]1NC(=O)[C@H](CCCNC(=N)N)NC(=O)CN(C(=O)[C@@H](N)CCCNC(=N)N)CCCCCCNC(=O)NCCCCCCN(CC(N)=O)C(=O)[C@H](CCC(C)C)NC(=O)[C@H](CN)NC(=O)[C@H](Cc2ccc(O)cc2)NC1=O (H-R[N(6-aminohexyl)Gly]R[Nva]Y[Dap][hLeu][N(6-aminohexyl)Gly]-NH2; linker 2-8 via CO)	39%
CCC[C@@H]1NC(=O)[C@H](CCCNC(=N)N)NC(=O)CN(C(=O)[C@@H](N)CCCNC(=N)N)CCCCCCNC(=O)NCCCCN(CC(N)=O)C(=O)[C@H](CCC(C)C)NC(=O)[C@H](CN)NC(=O)[C@H](Cc2ccc(O)cc2)NC1=O (H-R[N(6-aminohexyl)Gly]R[Nva]Y[Dap][hLeu][Nlys]-NH2; linker 2-8 via CO)	100%

Further lines, results first:

inhibition	Compound
inactive	CCC[C@H](NC(=O)[C@H](CCCNC(=N)N)NC(=O)[C@@H](CC(=O)O)NC(=O)[C@@H](N)CCCNC(=N)N)C(=O)N[C@@H](Cc1ccc(O)cc1)C(=O)N[C@@H](CN)C(=O)N[C@@H](CCC(C)C)C(N)=O
27%	CCC[C@H](NC(=O)[C@H](CCCNC(=N)N)NC(=O)[C@@H](CCCCN)NC(=O)[C@@H](N)CCCNC(=N)N)C(=O)N[C@@H](Cc1ccc(O)cc1)C(=O)N[C@@H](CN)C(=O)N[C@@H](CCC(C)C)C(N)=O
80%	CCC[C@H](NC(=O)[C@H](CCCNC(=N)N)NC(=O)[C@H](CCC)NC(=O)[C@@H](N)CCCNC(=N)N)C(=O)N[C@@H](Cc1ccc(O)cc1)C(=O)N[C@@H](CN)C(=O)N[C@@H](CCC(C)C)C(N)=O (H-R[Nva]R[Nva]Y[Dap][hLeu]-NH2)
92%	CCC[C@H](NC(=O)[C@H](CCCNC(=N)N)NC(=O)[C@H](CCCCN)NC(=O)[C@@H](N)CCCNC(=N)N)C(=O)N[C@@H](Cc1ccc(O)cc1)C(=O)N[C@@H](CN)C(=O)N[C@@H](CCC(C)C)C(N)=O
94%	CCC[C@H](NC(=O)[C@H](CCCNC(=N)N)NC(=O)[C@H](CN)NC(=O)[C@@H](N)CCCNC(=N)N)C(=O)N[C@@H](Cc1ccc(O)cc1)C(=O)N[C@@H](CN)C(=O)N[C@@H](CCC(C)C)C(N)=O
inactive	CCC[C@H](NC(=O)[C@H](CCCNC(=N)N)NC(=O)[C@@H](Cc1ccccc1)NC(=O)[C@@H](N)CCCNC(=N)N)C(=O)N[C@@H](Cc1ccc(O)cc1)C(=O)N[C@@H](CN)C(=O)N[C@@H](CCC(C)C)C(N)=O
68%	CCC[C@H](NC(=O)[C@H](CCCNC(=N)N)NC(=O)[C@H](CC(=O)O)NC(=O)[C@@H](N)CCCNC(=N)N)C(=O)N[C@@H](Cc1ccc(O)cc1)C(=O)N[C@@H](CN)C(=O)N[C@@H](CCC(C)C)C(N)=O
85%	CCC[C@H](NC(=O)[C@H](CCCNC(=N)N)NC(=O)[C@H](CC1CCCCC1)NC(=O)[C@@H](N)CCCNC(=N)N)C(=O)N[C@@H](Cc1ccc(O)cc1)C(=O)N[C@@H](CN)C(=O)N[C@@H](CCC(C)C)C(N)=O (H-R[Cha]R[Nva]Y[Dap][hLeu]-NH2)
82%	CCCC[C@H](NC(=O)[C@@H](N)CCCNC(=N)N)C(=O)N[C@@H](CCCNC(=N)N)C(=O)N[C@@H](CCC)C(=O)N[C@@H](Cc1ccc(O)cc1)C(=O)N[C@@H](CN)C(=O)N[C@@H](CCC(C)C)C(N)=O (H-R[Nle]R[Nva]Y[Dap][hLeu]-NH2)
inactive	CCC[C@H](NC(=O)[C@H](CCCNC(=N)N)NC(=O)[C@@H](Cc1ccc(O)cc1)NC(=O)[C@@H](N)CCCNC(=N)N)C(=O)N[C@@H](Cc1ccc(O)cc1)C(=O)N[C@@H](CN)C(=O)N[C@@H](CCC(C)C)C(N)=O
81%	CCC[C@H](NC(=O)[C@H](CCCNC(=N)N)NC(=O)[C@H](C)NC(=O)[C@@H](N)CCCNC(=N)N)C(=O)N[C@@H](Cc1ccc(O)cc1)C(=O)N[C@@H](CN)C(=O)N[C@@H](CCC(C)C)C(N)=O
inactive	CCC[C@H](NC(=O)[C@H](CCCNC(=N)N)NC(=O)[C@@H](C)NC(=O)[C@@H](N)CCCNC(=N)N)C(=O)N[C@@H](Cc1ccc(O)cc1)C(=O)N[C@@H](CN)C(=O)N[C@@H](CCC(C)C)C(N)=O
64%	CCC[C@H](NC(=O)[C@H](CCCNC(=N)N)NC(=O)CNCCCCCCN)C(=O)N[C@@H](Cc1ccc(O)cc1)C(=O)N[C@@H](CN)C(=O)N[C@@H](CCC(C)C)C(=O)N(CCN)CC(N)=O (H-[Gly(N-(CH2)6NH2)]R[Nva]Y[Dap][hLeu][Gly(N-2-aminoethyl)]-NH2)
63%	CCC[C@H](NC(=O)[C@H](CCCNC(=N)N)NC(=O)CNCCCN)C(=O)N[C@@H](Cc1ccc(O)cc1)C(=O)N[C@@H](CN)C(=O)N[C@@H](CCC(C)C)C(=O)N(CCN)CC(N)=O (H-[Gly(N(CH2)3NH2)]R[Nva]Y[Dap][hLeu][Gly(N-2-aminoethyl)]-NH2)
inactive	CCC[C@H](NC(=O)[C@H](CCCNC(=N)N)NC(=O)[C@H]1CCCN1C(=O)[C@@H](N)CCCNC(=N)N)C(=O)N[C@@H](Cc1ccc(O)cc1)C(=O)N[C@@H](CN)C(=O)N[C@@H](CCC(C)C)C(N)=O
74%	CCC[C@H](NC(=O)[C@H](CCCNC(=N)N)NC(=O)[C@H](Cc1ccc(O)cc1)NC(=O)[C@@H](N)CCCNC(=N)N)C(=O)N[C@@H](Cc1ccc(O)cc1)C(=O)N[C@@H](CN)C(=O)N[C@@H](CCC(C)C)C(N)=O
